According to the array DNA melting data of Ke et al. (doi:10.1101/2024.01.08.574731):

How the values were obtained:
[1] = folding enthalpy; higher = less favourable; fluorescence melt of hairpins on a sequencing array, two-state fit; details: sodium 0.088 M
How it was run: (§1)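 With Cy3 and quencher oligos annealed, library hairpins on a sequenced MiSeq flow cell were imaged for Cy3 fluorescence in 50 mM Na-HEPES pH 8.0, 25 mM NaCl, in 2.5 °C steps up to 60 °C. Melting temperature and folding enthalpy were derived from bootstrapped two-state fits of signals normalised to pre-quench Cy3 and to control constructs. Four replicates were combined by inverse variance, with fitted temperatures raised by 9.35 °C to match UV melts.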

[2] = melting temperature; fluorescence melt of hairpins on a sequencing array, two-state fit, raised by 9.35 °C to match UV melts; details: sodium 0.088 M
How it was run: as §1

GGTAGGCGAAAGCCACC (((.(((....))))))
folding enthalpy [1]: -16 kcal/mol
Tm [2]: 58.2 °C

GCCGCCGAAAGGCTGGC ((((((....))).)))
folding enthalpy [1]: -20.8 kcal/mol
Tm [2]: 69.2 °C

GTCATCGAAAGATGAGAC ((((((....)))..)))
folding enthalpy [1]: -13.7 kcal/mol
Tm [2]: 40.7 °C

GTCAACGGAAACGTTGGC (.(((((....))))).)
folding enthalpy [1]: -32.5 kcal/mol
Tm [2]: 54.9 °C

GGGATCGAAAGATTTCCC ((((((....)))..)))
folding enthalpy [1]: -19 kcal/mol
Tm [2]: 32.3 °C

GCTGAGCGAAAGCTATGC ((..(((....)))..))
folding enthalpy [1]: -17.4 kcal/mol
Tm [2]: 48.6 °C

GTAGTCGAAAGACATTAC ((((((....)))..)))
folding enthalpy [1]: -9.35 kcal/mol
Tm [2]: 23.5 °C

GCTGCTGGAAACAGTAGC (((.(((....))).)))
folding enthalpy [1]: -43.1 kcal/mol
Tm [2]: 54.3 °C

GACCGGGCGAAAGCCGTC (((..(((....))))))
folding enthalpy [1]: -10.3 kcal/mol
Tm [2]: 40.4 °C

GAAAGCGAAAGCTTGTTC ((((((....)))..)))
folding enthalpy [1]: -12.5 kcal/mol
Tm [2]: 36.8 °C

GATGCGGCGAAAGCCATC (((..(((....))))))
folding enthalpy [1]: -11.6 kcal/mol
Tm [2]: 29.2 °C

GGGTGCGAAAGCACACCC ((((((....)))..)))
folding enthalpy [1]: -10.4 kcal/mol
Tm [2]: 58.3 °C

GCAACACGAAAGTGGTGC (((.(((....))).)))
folding enthalpy [1]: -32.2 kcal/mol
Tm [2]: 68.6 °C

GATCGACGACTCGATC ((((((....))))))
folding enthalpy [1]: -36.3 kcal/mol
Tm [2]: 48.7 °C

GGTCACGAAAGTGCACC ((((((....))).)))
folding enthalpy [1]: -28.3 kcal/mol
Tm [2]: 52.5 °C

GCAATGCGAAAGCATGC (((.(((....))))))
folding enthalpy [1]: -22.9 kcal/mol
Tm [2]: 63 °C

GCTCCGCGAAAGCAAAGC (((..((....))..)))
folding enthalpy [1]: -11 kcal/mol
Tm [2]: 31.5 °C

GATCTCGGTCGAGATC ((((((....))))))
folding enthalpy [1]: -41.5 kcal/mol
Tm [2]: 56.2 °C

GCCGGATCGAAAGATGGC (((..(((....))))))
folding enthalpy [1]: -17.6 kcal/mol
Tm [2]: 46 °C

GCTCGCGAAAGCGGCAGC ((((((....)))..)))
folding enthalpy [1]: -12.2 kcal/mol
Tm [2]: 48.9 °C

GGGGGAGAAATCCCCC ((((((....))))))
folding enthalpy [1]: -29.9 kcal/mol
Tm [2]: 65.5 °C

GTTTCCGGAAACGGAAAC (((((((....)))))))
folding enthalpy [1]: -46.4 kcal/mol
Tm [2]: 64.6 °C

GCCCGGGGAAACCCGGAC (.(((((....))))).)
folding enthalpy [1]: -13.4 kcal/mol
Tm [2]: 51.3 °C

GCGTCCGGAAACGGACAC (.(((((....))))).)
folding enthalpy [1]: -11.2 kcal/mol
Tm [2]: 51 °C

GGCTATGGAAACATAACC ((.((((....)))).))
folding enthalpy [1]: -25.7 kcal/mol
Tm [2]: 34.4 °C

GCGACTCCGAAAGGACGC (((..(((....))))))
folding enthalpy [1]: -25.6 kcal/mol
Tm [2]: 46.7 °C

GATCGTCATTACGATC ((((((....))))))
folding enthalpy [1]: -38.5 kcal/mol
Tm [2]: 54.8 °C

GATATCGAAAGATATC ((((((....))))))
folding enthalpy [1]: -41 kcal/mol
Tm [2]: 53.6 °C

GTGCTCGAAAGAGTCCAC ((((((....)))..)))
folding enthalpy [1]: -13.1 kcal/mol
Tm [2]: 31.8 °C

GATCCTATCTAGGATC ((((((....))))))
folding enthalpy [1]: -37.3 kcal/mol
Tm [2]: 52.7 °C

GCTTGAGGAAACTCAAGC (((((((....)))))))
folding enthalpy [1]: -41.9 kcal/mol
Tm [2]: 62.8 °C

GAACACGAAAGTGTCTTC ((((((....)))..)))
folding enthalpy [1]: -24.3 kcal/mol
Tm [2]: 52.8 °C

GTTCAGAAATGAAC (((((....)))))
folding enthalpy [1]: -21.2 kcal/mol
Tm [2]: 41.8 °C

GCGGTTTTCCGC ((((....))))
folding enthalpy [1]: -30.3 kcal/mol
Tm [2]: 58.4 °C

GTATTTCGAAAGAACTAC (((.(((....))).)))
folding enthalpy [1]: -19.2 kcal/mol
Tm [2]: 31.7 °C

GGTAACGAAAGTTGAACC ((((((....)))..)))
folding enthalpy [1]: -14.2 kcal/mol
Tm [2]: 30.1 °C

GCACACGAAAGTGACTGC ((((((....)))..)))
folding enthalpy [1]: -17.9 kcal/mol
Tm [2]: 37.6 °C

GATGCTGGAAACGGTATC (((.(.(....).).)))
folding enthalpy [1]: -22.8 kcal/mol
Tm [2]: 31.2 °C
